High-throughput results deposited in PubChem BioAssay by several laboratories.
Sampled rows, rich in hits. Any-hit rate of the full collection: about 6.3%.
M1 agonist: activates the M1 muscarinic receptor | CHO-M1 cells, Fluo-4 calcium fluorescence, agonist mode; active compounds read high | B-score at 10 µM | hit rate 3% among 64,000 | AID 626;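 active means fluorescence rise, raw or as B-score row- and column-corrected plate score, outside the 99.7% band of its plate's samples, either direction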
SF1 activator: SF-1 (human) activation. activation, % at 10 µM. CHO-K1 Gal4-SF-1 LBD luciferase reporter; % increase over DMSO SF-1-specific signal. hit rate 1.9% among 65,000;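 active means activation above the mean activation of all tested compounds plus 3 SD, cut at about 50% in these data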
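Test system: CHO-K1 cells with Gal4–hSF-1 LBD chimera plus Gal4-driven luciferase; Input: 4,000 cells/well; Compound: 10 µM only; Times: 20 h compound treatment, 37 °C; Measured by: steady-glow luciferase luminescence, read after 15 min reagent incubation; Measure: percent activation versus DMSO; Control set: DMSO and mock-transfected background; Replicates: one test per compound.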
RORa activator: activators of human nuclear receptor RORA | CHO-K1 Gal4-RORA LBD luciferase reporter, luminescence; percent increase over mock-subtracted basal signal | activation, % at 10 µM | hit rate 1.5% among 65,000 | AID 560;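 active means activation above the mean of all tested compounds plus 3 SD, cut at about 49% in these data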;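 further: 0% = DMSO-treated RORA cells and 100% = added signal equal to DMSO minus mock-transfected cells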
Target sequence (P35398 whole entry, looked up, the tested form may be a part): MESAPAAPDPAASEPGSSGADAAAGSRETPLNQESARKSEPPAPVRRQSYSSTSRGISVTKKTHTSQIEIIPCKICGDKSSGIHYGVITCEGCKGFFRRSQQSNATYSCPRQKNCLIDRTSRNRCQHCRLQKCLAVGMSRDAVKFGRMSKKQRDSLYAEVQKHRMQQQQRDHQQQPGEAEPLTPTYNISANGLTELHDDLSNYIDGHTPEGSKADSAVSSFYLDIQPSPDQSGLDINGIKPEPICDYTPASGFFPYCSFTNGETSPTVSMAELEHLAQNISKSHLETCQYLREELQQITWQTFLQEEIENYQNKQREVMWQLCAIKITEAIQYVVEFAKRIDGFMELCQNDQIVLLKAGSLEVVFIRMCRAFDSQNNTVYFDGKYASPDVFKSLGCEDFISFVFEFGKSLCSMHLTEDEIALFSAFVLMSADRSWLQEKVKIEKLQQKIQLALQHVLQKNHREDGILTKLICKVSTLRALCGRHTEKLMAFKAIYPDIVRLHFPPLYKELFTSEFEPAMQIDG
M1 antagonist: antagonists of rat M1 muscarinic receptor; B-score at 10 µM; hit rate 3.4% among 64,000; CHO-M1 cells, Fluo-4 calcium, ACh EC80 antagonist mode; active compounds read low; P08482;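 active means calcium fluorescence response, raw or row-and-column corrected B-score, differing from the plate sample mean either way at a set confidence level, mostly lower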
MT1-MMP txn act: MT1-MMP promoter transcription activation. hit rate 0.16% among 86,000. HT1080 MT1-MMP promoter luciferase reporter, luminescence, overnight; active compounds read high. activation factor at 10 µM;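 active means activation factor of at least 2 for MT1-MMP transcription at 10 µM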
M1 antag conf: confirmation of rat M1 muscarinic receptor antagonists; shares compounds with M1 antagonist; CHO-M1 cells, Fluo-4 calcium, ACh EC80 antagonism; active compounds read low; calcium response (max-min fluorescence) at 10 µM; hit rate 43% among 1,700;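 active means calcium response below the same-plate mean of wells given acetylcholine alone at its 80%-effect dose, minus 3 SD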;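 further: raw fluorescence intensity difference in arbitrary instrument units and not normalized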
mGluR4 antag: acts on human mGluR4 in M1 antagonist selectivity test | shares compounds with M1 antagonist | fluorescence response (max-min) at 10 µM | hit rate 0.9% among 1,700 | CHO-mGluR4 calcium flux, Fluo-4 fluorescence, glutamate EC80; active compounds read low | AID 678;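 active means fluorescence response below the plate's average for near-maximal glutamate wells, less 3 SD of those wells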;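 further: raw unnormalized fluorescence span taken in the window right after glutamate addition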
An asterisk follows results filed as active; nt = no result given.

SMILES | M1 agonist | SF1 activator | RORa activator | M1 antagonist | MT1-MMP txn act | M1 antag conf | mGluR4 antag
O=C(Cn1cc(/C=N/O)c2ccccc21)N1CCOCC1 | -0.67 | 6 | 3 | -2.2* | 1.1 | 669 | 264
CCN(Cc1ccccc1)C(=O)COC(=O)c1n[nH]c2ccccc12 | nt | nt | nt | nt | 1 | nt | nt
Cc1ccc(Cl)cc1N1CCN(S(=O)(=O)c2cnc[nH]2)CC1 | -0.82 | -4 | 8 | -0.017 | 1 | nt | nt
COc1ccc(CNc2ccc(-c3ccccc3OC)nn2)cc1 | nt | nt | nt | nt | 1.2 | nt | nt
CC(C)OC(=O)C(NC(=O)c1ccccc1)=C1CCCCC1 | -0.3 | 2 | 2 | -0.49 | 1.1 | nt | nt
N=C1C(c2nc3ccccc3[nH]2)=C(O)CN1c1ccc(CC(=O)O)cc1 | nt | nt | nt | nt | 0.9 | nt | nt
Cc1nnc(Nc2ccc3c(c2)OCO3)c2ccccc12 | -0.031 | 23 | 25 | -0.19 | 1.6 | nt | nt
CC(c1nnc(Sc2nnnn2-c2ccccc2)n1-c1ccc(F)cc1)N(C)C (configuration not stated) | 0.58 | 0 | -5 | 0.14 | 1.2 | nt | nt
CCOC(=O)C1CCCN(c2c(NCCN(C)Cc3ccccc3)c(=O)c2=O)C1 (configuration not stated) | -0.59 | -4 | 3 | -0.54 | 1.2 | nt | nt
CCOC(=O)c1oc2ccc(CNCCO)c(Cl)c2c1C | -0.76 | 66* | 19 | -1.9* | 1.8 | 519* | 212
COc1c(C)cc(Br)cc1C(=O)Nc1ccc(N2CCN(S(C)(=O)=O)CC2)cc1 | 0.34 | -6 | 5 | -1.9* | 1.1 | 533 | 210
CCOc1cc(C2C(C#N)=C(N)Oc3n[nH]c(-c4ccccc4)c32)ccc1O (configuration not stated) | 1.2 | 17 | -14 | -0.052 | 1 | nt | nt
CNS(=O)(=O)c1cccc(C(=O)OCC(=O)c2cc(C)n(-c3ccc4c(c3)OCO4)c2C)c1 | -0.9 | -4 | -6 | -2.3* | 1.1 | 483 | 164*
CN(C)CCCNc1ncnc2c1cnn2-c1ccccc1 | -0.28 | 21 | 25 | -0.12 | nt | nt | nt
O=C(Nc1ccc2ccccc2c1)[C@H]1C[C@@H]1[C@H](NP(=O)(c1ccccc1)c1ccccc1)c1ccccc1 | nt | nt | nt | nt | 1 | nt | nt
CCC1CCCCN1CCNC(=O)C1CCN(S(=O)(=O)c2c(C)noc2C)CC1 (configuration not stated) | 0.076 | -4 | -10 | -12* | nt | 385* | 179
O=C(CN1CCN(Cc2ccc3c(c2)OCO3)CC1)N1CCc2[nH]c3ccc(F)cc3c2C1 | -0.93 | 3 | 15 | -3.8* | 1 | 477 | 210
CC1(C)N=C(N)NC(Nc2ccccc2)=N1 | nt | nt | nt | nt | 0.9 | nt | nt
CCOc1ccc(C(=O)Nc2ccc(N3CCN(C)CC3)cc2)cc1Br | -0.72 | -16 | -1 | -3.5* | 1.3 | 361* | 242
CCn1c(CSc2ncccn2)nnc1SCC(=O)N1CCc2ccccc21 | -0.95 | -5 | -11 | -5.4* | 1.4 | 474 | 225
Cc1ccc2nc(NC(=O)Cc3cccs3)sc2c1 | nt | nt | nt | nt | 1.8 | nt | nt
O=C(O)CCSc1nnnn1-c1ccccc1 | 0.47 | 3 | 3 | 0.42 | 1 | nt | nt
COc1ccc(/C(N)=C/C(=O)C(C)(C)C)cc1 | -0.57 | 12 | 42 | -3.5* | 1.3 | 554 | 216
COC(=O)/C=c1/s/c(=C(\C#N)C(=O)NCc2ccco2)n(-c2ccccc2)c1=O | 0.78 | 2 | -5 | -2.2* | 1.1 | 669 | 218
COc1ccc(-n2c(C)cc(C(=O)CSc3nnc(-c4ccoc4C)n3C)c2C)cc1 | -0.36 | -2 | 8 | -0.97 | 1 | nt | nt
SMILES | M1 agonist | SF1 activator | RORa activator | M1 antagonist | MT1-MMP txn act | M1 antag conf | mGluR4 antag
Cc1ccc2c(CC(=O)OCn3nnc4ccccc4c3=O)coc2c1 | -0.58 | 6 | 5 | -4.9* | 1.1 | 323* | 232
O=C(CC(c1ccccc1)c1cc(Cl)ccc1O)N1CCOCC1 (configuration not stated) | 0.17 | -2 | -8 | -2.6* | 1.3 | 477 | 214
Cc1cc(C)n(S(=O)(=O)c2ccc(C(C)(C)C)cc2)n1 | -0.11 | -9 | -1 | -8.7* | 1 | 20* | 246
Cc1nc2nc(-c3ccccc3)cn2nc1C | 0.88 | -55 | -4 | 0.36 | 0.5 | nt | nt
O=C(Nc1ccc2c(c1)OCO2)C1CCN(Cc2cnn(-c3ccccc3)c2-n2cccc2)CC1 | 0.32 | 6 | 3 | -2.1* | nt | 639 | 281
CCN(C1CCCCC1)S(=O)(=O)c1ccc(S(=O)(=O)N2CCN(CCC#N)CC2)cc1 | 0.046 | -1 | 24 | -1.5* | 1.1 | 327* | 206
CC(=O)c1c(C)[nH]c(C(=O)CSc2nc3ccc(C)cc3[nH]2)c1C | nt | nt | nt | nt | 1.2 | nt | nt
c1cc2c(cc1C1CCCN1)OCCCO2 (configuration not stated) | 0.53 | 2 | -7 | -3.7* | 1.1 | 513* | 239
O=C(c1ccco1)N1CCN(C(c2coc3ccc(Cl)cc3c2=O)c2nnnn2C2CCCC2)CC1 (configuration not stated) | nt | nt | nt | nt | 1.1 | nt | nt
COc1ccc(-c2noc(-c3ccccc3C(=O)NCc3ccco3)n2)cc1 | 0.68 | 4 | -18 | 0.45 | 1.1 | nt | nt
COC(=O)C1=CNC=C(C(=O)OC)C1c1ccc(C(=O)OC)cc1 | -0.019 | -6 | -23 | -3.2* | 1.2 | 398* | 220
CCN1CCN(Cc2nc3c(c(=O)n(C)c(=O)n3C)n2Cc2cccc3ccccc23)CC1 | 0.32 | 5 | -3 | -2.8* | 1.1 | 620 | 255
CCc1ccccc1N1C[C@@]23C=C[C@@H](O2)C(C(=O)OCC(C)C)[C@H]3C1=O (some centres not stated) | -0.84 | 6 | -12 | 0.7 | 1 | nt | nt
O=S(=O)(Nc1ncn[nH]1)c1ccc(Cl)cc1 | nt | nt | nt | nt | 1.1 | nt | nt
COc1cccc(OCCCCN2CCCCC2)c1 | 0.11 | 10 | 6 | -1.2* | 1.2 | 280* | 203
O=C(NCc1ccc(Cl)cc1)c1cc(-c2ccco2)on1 | 0.26 | -5 | -18 | -0.34 | 1 | nt | nt
CC(C)(C)P(=O)(CO)c1ccccc1 (configuration not stated) | -0.38 | 15 | 21 | -2.5* | 1.1 | 508 | 195
COc1ccccc1-n1c(C)nnc1SCC(=O)Nc1cccc(C(C)=O)c1 | -0.52 | 5 | 3 | -2.7* | 1.2 | 649 | 226
CC(NC(=O)c1ccc(F)cc1)C(c1cccs1)N1CCN(C)CC1 (configuration not stated) | -0.43 | -5 | -14 | 0.22 | 1 | nt | nt
c1ccc(-c2cc3c(N4CCOCC4)ncnc3s2)cc1 | -0.37 | -6 | 12 | -2.6* | 1.2 | 497 | 214
O=C1CC(N2CCN(Cc3ccc4c(c3)OCO4)CC2)C(=O)N1CCc1ccccc1 (configuration not stated) | -2.5 | -19 | 6 | -1.2* | 1.4 | 482 | 220
